Source: ChEMBL document CHEMBL5058577, “EUbOPEN Chemogenomics Library 2 (Multiplex)” (2022)

System: HEK-293T
Assay: Multiplex assay against HEK293T
Type: toxicity, cell-based
Conditions: human
Summary of the method: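 Per cents of healthy-nucleus cells form the tubulin, mitochondrial-mass and membrane-permeability phenotype values. Live cells were stained at seeding with Hoechst33342, BioTracker Green Microtubule Cytoskeleton Dye, MitoTracker Red and Annexin V Alexa Fluor 680. After compound addition they were imaged on a CQ1 microscope at 37°C and 5% CO2, and CellPathfinder machine-learning gating split them into Hoechst high-intensity objects or normal cells, normal cells into healthy, pyknosed or fragmented nuclei, and pyknosed cells into mitotic or apoptotic.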

[1] = 12 h, 1 µM, compound concentration 1 uM, replicate 1
[2] = 12 h, 1 µM, compound concentration 1 uM, replicate 2
[3] = 12 h, 10 µM, compound concentration 10 uM, replicate 1
[4] = 12 h, 10 µM, compound concentration 10 uM, replicate 2
[5] = 24 h, 1 µM, compound concentration 1 uM, replicate 1
[6] = 24 h, 1 µM, compound concentration 1 uM, replicate 2
[7] = 24 h, 10 µM, compound concentration 10 uM, replicate 1
[8] = 24 h, 10 µM, compound concentration 10 uM, replicate 2
[9] = 48 h, 1 µM, compound concentration 1 uM, replicate 1
[10] = 48 h, 1 µM, compound concentration 1 uM, replicate 2
[11] = 48 h, 10 µM, compound concentration 10 uM, replicate 1
[12] = 48 h, 10 µM, compound concentration 10 uM, replicate 2

## O=C(O)Cc1ccccc1Nc1c(Cl)cccc1Cl [DICLOFENAC]
[1]
  Population Apoptotic (%): 36%
  Population Fragmented Nuclei (%): 7%
  Population Healthy Nuclei (%): 77%
  Population Hoechst High Intensity Objects (%): 5%
  Population Membrane Permeable-Phenotype (%): 0%
  Population Mitochondria Different-Phenotype (%): 53%
  Population Mitotic Cells (%): 63%
  Population Normal (%): 94%
  Population Pyknosed Nuclei (%): 14%
  Population Tubulin-Different-Phenotype (%): 32%
  Total Cell Count: 376
[2]
  Population Apoptotic (%): 52%
  Population Healthy Nuclei (%): 79%
  Population Hoechst High Intensity Objects (%): 10%
  Population Mitochondria Different-Phenotype (%): 61%
  Population Mitotic Cells (%): 47%
  Population Normal (%): 89%
  Population Pyknosed Nuclei (%): 13%
  Population Tubulin-Different-Phenotype (%): 23%
  Total Cell Count: 324
[3]
  Population Apoptotic (%): 30%
  Population Fragmented Nuclei (%): 7%
  Population Healthy Nuclei (%): 77%
  Population Hoechst High Intensity Objects (%): 6%
  Population Membrane Permeable-Phenotype (%): 0%
  Population Mitochondria Different-Phenotype (%): 45%
  Population Mitotic Cells (%): 69%
  Population Normal (%): 93%
  Population Pyknosed Nuclei (%): 14%
  Population Tubulin-Different-Phenotype (%): 35%
  Total Cell Count: 480
[4]
  Population Apoptotic (%): 57%
  Population Healthy Nuclei (%): 75%
  Population Hoechst High Intensity Objects (%): 14%
  Population Mitochondria Different-Phenotype (%): 68%
  Population Mitotic Cells (%): 42%
  Population Normal (%): 85%
  Population Pyknosed Nuclei (%): 17%
  Total Cell Count: 370
[5]
  Population Apoptotic (%): 30%
  Population Fragmented Nuclei (%): 7%
  Population Healthy Nuclei (%): 76%
  Population Hoechst High Intensity Objects (%): 3%
  Population Membrane Permeable-Phenotype (%): 0%
  Population Mitochondria Different-Phenotype (%): 44%
  Population Mitotic Cells (%): 69%
  Population Normal (%): 96%
  Population Pyknosed Nuclei (%): 15%
  Population Tubulin-Different-Phenotype (%): 24%
  Total Cell Count: 456
[6]
  Population Apoptotic (%): 45%
  Population Fragmented Nuclei (%): 6%
  Population Healthy Nuclei (%): 78%
  Population Hoechst High Intensity Objects (%): 10%
  Population Mitochondria Different-Phenotype (%): 37%
  Population Mitotic Cells (%): 54%
  Population Normal (%): 89%
  Population Pyknosed Nuclei (%): 14%
  Population Tubulin-Different-Phenotype (%): 9%
  Total Cell Count: 418
[7]
  Population Apoptotic (%): 25%
  Population Fragmented Nuclei (%): 10%
  Population Healthy Nuclei (%): 77%
  Population Hoechst High Intensity Objects (%): 4%
  Population Membrane Permeable-Phenotype (%): 0%
  Population Mitochondria Different-Phenotype (%): 29%
  Population Mitotic Cells (%): 74%
  Population Normal (%): 95%
  Population Pyknosed Nuclei (%): 12%
  Population Tubulin-Different-Phenotype (%): 29%
  Total Cell Count: 650
[8]
  Population Apoptotic (%): 49%
  Population Healthy Nuclei (%): 75%
  Population Hoechst High Intensity Objects (%): 9%
  Population Mitochondria Different-Phenotype (%): 50%
  Population Mitotic Cells (%): 50%
  Population Normal (%): 90%
  Population Pyknosed Nuclei (%): 14%
  Population Tubulin-Different-Phenotype (%): 26%
  Total Cell Count: 462
[9]
  Population Apoptotic (%): 23%
  Population Fragmented Nuclei (%): 11%
  Population Healthy Nuclei (%): 82%
  Population Hoechst High Intensity Objects (%): 2%
  Population Membrane Permeable-Phenotype (%): 1%
  Population Mitochondria Different-Phenotype (%): 22%
  Population Mitotic Cells (%): 76%
  Population Normal (%): 97%
  Population Pyknosed Nuclei (%): 6%
  Population Tubulin-Different-Phenotype (%): 15%
  Total Cell Count: 730
[10]
  Population Apoptotic (%): 33%
  Population Fragmented Nuclei (%): 15%
  Population Healthy Nuclei (%): 79%
  Population Mitochondria Different-Phenotype (%): 16%
  Population Mitotic Cells (%): 66%
  Population Pyknosed Nuclei (%): 4%
  Population Tubulin-Different-Phenotype (%): 10%
  Total Cell Count: 697
[11]
  Population Apoptotic (%): 36%
  Population Fragmented Nuclei (%): 12%
  Population Healthy Nuclei (%): 80%
  Population Hoechst High Intensity Objects (%): 3%
  Population Membrane Permeable-Phenotype (%): 1%
  Population Mitochondria Different-Phenotype (%): 17%
  Population Mitotic Cells (%): 63%
  Population Normal (%): 96%
  Population Pyknosed Nuclei (%): 7%
  Population Tubulin-Different-Phenotype (%): 18%
  Total Cell Count: 883
[12]
  Population Fragmented Nuclei (%): 16%
  Population Healthy Nuclei (%): 75%
  Population Hoechst High Intensity Objects (%): 4%
  Population Membrane Permeable-Phenotype (%): 0%
  Population Mitochondria Different-Phenotype (%): 36%
  Population Normal (%): 95%
  Population Tubulin-Different-Phenotype (%): 17%
  Total Cell Count: 649

## O=S(=O)(c1ccccc1)c1cnc2c(N3CCNCC3)cccc2c1 [INTEPIRDINE]
[1]
  Population Apoptotic (%): 40%
  Population Fragmented Nuclei (%): 7%
  Population Healthy Nuclei (%): 80%
  Population Hoechst High Intensity Objects (%): 7%
  Population Membrane Permeable-Phenotype (%): 0%
  Population Mitochondria Different-Phenotype (%): 54%
  Population Mitotic Cells (%): 60%
  Population Normal (%): 92%
  Population Pyknosed Nuclei (%): 12%
  Population Tubulin-Different-Phenotype (%): 43%
  Total Cell Count: 403
[2]
  Population Apoptotic (%): 50%
  Population Healthy Nuclei (%): 74%
  Population Hoechst High Intensity Objects (%): 10%
  Population Mitochondria Different-Phenotype (%): 69%
  Population Mitotic Cells (%): 50%
  Population Normal (%): 89%
  Population Pyknosed Nuclei (%): 17%
  Population Tubulin-Different-Phenotype (%): 23%
  Total Cell Count: 336
[3]
  Population Apoptotic (%): 51%
  Population Fragmented Nuclei (%): 8%
  Population Healthy Nuclei (%): 72%
  Population Hoechst High Intensity Objects (%): 10%
  Population Membrane Permeable-Phenotype (%): 0%
  Population Mitochondria Different-Phenotype (%): 70%
  Population Mitotic Cells (%): 48%
  Population Normal (%): 89%
  Population Pyknosed Nuclei (%): 18%
  Population Tubulin-Different-Phenotype (%): 58%
  Total Cell Count: 326
[4]
  Population Apoptotic (%): 46%
  Population Fragmented Nuclei (%): 4%
  Population Healthy Nuclei (%): 79%
  Population Hoechst High Intensity Objects (%): 7%
  Population Mitochondria Different-Phenotype (%): 76%
  Population Mitotic Cells (%): 53%
  Population Normal (%): 92%
  Population Pyknosed Nuclei (%): 15%
  Population Tubulin-Different-Phenotype (%): 50%
  Total Cell Count: 349
[5]
  Population Apoptotic (%): 28%
  Population Fragmented Nuclei (%): 6%
  Population Healthy Nuclei (%): 80%
  Population Hoechst High Intensity Objects (%): 5%
  Population Membrane Permeable-Phenotype (%): 0%
  Population Mitochondria Different-Phenotype (%): 35%
  Population Mitotic Cells (%): 71%
  Population Normal (%): 94%
  Population Pyknosed Nuclei (%): 12%
  Population Tubulin-Different-Phenotype (%): 26%
  Total Cell Count: 530
[6]
  Population Apoptotic (%): 58%
  Population Fragmented Nuclei (%): 7%
  Population Healthy Nuclei (%): 85%
  Population Mitochondria Different-Phenotype (%): 43%
  Population Mitotic Cells (%): 41%
  Population Pyknosed Nuclei (%): 7%
  Population Tubulin-Different-Phenotype (%): 14%
  Total Cell Count: 416
[7]
  Population Apoptotic (%): 52%
  Population Fragmented Nuclei (%): 11%
  Population Healthy Nuclei (%): 75%
  Population Hoechst High Intensity Objects (%): 6%
  Population Membrane Permeable-Phenotype (%): 0%
  Population Mitochondria Different-Phenotype (%): 50%
  Population Mitotic Cells (%): 47%
  Population Normal (%): 93%
  Population Pyknosed Nuclei (%): 12%
  Population Tubulin-Different-Phenotype (%): 33%
  Total Cell Count: 439
[8]
  Population Apoptotic (%): 51%
  Population Fragmented Nuclei (%): 9%
  Population Healthy Nuclei (%): 82%
  Population Hoechst High Intensity Objects (%): 4%
  Population Mitochondria Different-Phenotype (%): 61%
  Population Mitotic Cells (%): 48%
  Population Normal (%): 95%
  Population Pyknosed Nuclei (%): 8%
  Population Tubulin-Different-Phenotype (%): 42%
  Total Cell Count: 458
[9]
  Population Apoptotic (%): 17%
  Population Fragmented Nuclei (%): 12%
  Population Healthy Nuclei (%): 80%
  Population Hoechst High Intensity Objects (%): 4%
  Population Membrane Permeable-Phenotype (%): 1%
  Population Mitochondria Different-Phenotype (%): 25%
  Population Mitotic Cells (%): 82%
  Population Normal (%): 95%
  Population Pyknosed Nuclei (%): 7%
  Population Tubulin-Different-Phenotype (%): 16%
  Total Cell Count: 866
[10]
  Population Apoptotic (%): 25%
  Population Fragmented Nuclei (%): 13%
  Population Healthy Nuclei (%): 79%
  Population Hoechst High Intensity Objects (%): 3%
  Population Membrane Permeable-Phenotype (%): 0%
  Population Mitochondria Different-Phenotype (%): 26%
  Population Mitotic Cells (%): 75%
  Population Normal (%): 96%
  Population Pyknosed Nuclei (%): 6%
  Population Tubulin-Different-Phenotype (%): 12%
  Total Cell Count: 641
[11]
  Population Apoptotic (%): 40%
  Population Fragmented Nuclei (%): 14%
  Population Healthy Nuclei (%): 75%
  Population Hoechst High Intensity Objects (%): 4%
  Population Membrane Permeable-Phenotype (%): 0%
  Population Mitochondria Different-Phenotype (%): 45%
  Population Mitotic Cells (%): 59%
  Population Normal (%): 95%
  Population Pyknosed Nuclei (%): 10%
  Population Tubulin-Different-Phenotype (%): 30%
  Total Cell Count: 606
[12]
  Population Apoptotic (%): 18%
  Population Fragmented Nuclei (%): 11%
  Population Healthy Nuclei (%): 82%
  Population Mitochondria Different-Phenotype (%): 38%
  Population Mitotic Cells (%): 81%
  Population Pyknosed Nuclei (%): 5%
  Population Tubulin-Different-Phenotype (%): 27%
  Total Cell Count: 673
